Screening results as filed in PubChem BioAssay.
In the library only some 2.1% were active in any assay of this set; here they are far more common.
GRK2 inh: inhibitors of human GRK2 displacing RNA aptamer. P25098. bead flow cytometry, FAM-aptamer displacement from GRK2. inhibition of aptamer binding, % at 10 µM. 0.59% of 330,000 active. AID 488847;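 active means inhibition of aptamer binding above 40%, roughly 3 SD of noise, on plates passing a quality check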;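 further: median bead fluorescence of bound FAM aptamer so fluorescent compounds give negative values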
LMPTP inh: blocks human LMPTP phosphatase; recombinant LMPTP-A, OMFP fluorogenic substrate, fluorescence intensity; inhibition, % at 20 µM; 0.22% of 360,000 active; AID 651560;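 active means compounds that cut the enzyme signal by at least half of the control window in the single-dose screen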;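 further: plate controls were DMSO wells with enzyme plus substrate for no effect and substrate without enzyme for full effect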
Target sequence (P24666 whole entry, looked up): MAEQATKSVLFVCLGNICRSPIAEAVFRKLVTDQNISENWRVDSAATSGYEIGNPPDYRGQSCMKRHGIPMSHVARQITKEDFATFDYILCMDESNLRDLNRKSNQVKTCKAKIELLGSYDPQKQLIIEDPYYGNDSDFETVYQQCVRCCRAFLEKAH
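Assay system: LMPTP-A phosphatase enzyme | Input: 0.625 nM enzyme | Also added: Fluorogenic phosphatase substrate OMFP at 400 µM final | Compound dosing: One test concentration per compound, 20 µM, with 3% DMSO overall | Schedule: 50 min enzyme reaction at room temperature, protected from light | Signal: Fluorescence intensity | Benchmarks: no-enzyme and uninhibited controls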
STEP block: inhibitors of human striatal-enriched phosphatase STEP. 0.25% of 360,000 active. recombinant STEP, OMFP fluorogenic substrate, fluorescence. AID 588621. inhibition, % at 20 µM. P54829;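 active means inhibition at 20 µM, scaled per plate between control wells, above about 37%, limit read from the data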;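 further: 0% = DMSO with enzyme and substrate and 100% = substrate only without enzyme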
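System: STEP (striatal-enriched tyrosine phosphatase) enzyme, cell-free; medium: Bis-Tris pH 6.0 buffer with DTT, detergent; dosing: 20 µM, 1% DMSO; times: reaction 20 min, ambient temperature; detection: fluorescence, 480/540 nm; read-out basis: normalized % inhibition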
Scp-1 inhibitor: inhibitors of human Scp-1 phosphatase | AID 493091 | 0.88% of 340,000 active | Recombinant Scp1, phosphopeptide, malachite green phosphate absorbance | Q9GZU7 | inhibition, % at 20 µM;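 active means inhibition above about 50% at 20 µM, limit read from the data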;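 further: plate controls were DMSO wells with enzyme for no effect and wells lacking enzyme for full effect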
Target sequence (Q9GZU7 76-261 limits assumed): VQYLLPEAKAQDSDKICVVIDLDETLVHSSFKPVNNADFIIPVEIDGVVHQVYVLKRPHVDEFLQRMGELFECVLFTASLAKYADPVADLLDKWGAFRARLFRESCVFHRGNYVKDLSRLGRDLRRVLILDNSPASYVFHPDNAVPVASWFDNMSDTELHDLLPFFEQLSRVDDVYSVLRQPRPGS
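System: truncated SCP-1 phosphatase (76-261aa); medium: Tris acetate buffer pH 5.5 with MgCl2 and Tween-20; incubation: 45 min room-temperature reaction, 5 min colour, 30 min stabiliser; compound: single 20 µM dose, 1% DMSO; reagent: Phosphorylated 17-residue peptide substrate; read-out: % inhibition at 20 µM; technique: colorimetric free-phosphate detection, absorbance 630 nm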
SUMO1-SIM PPI: modulators of human SUMO1-mediated protein-protein interactions. P63165. SUMO1 binding to a labelled peptide, TR-FRET, 1 h. inhibition, % at 20 µM. 0.33% of 360,000 active; in the data active means inhibition above about 37%
Target sequence (P63165 whole entry, looked up): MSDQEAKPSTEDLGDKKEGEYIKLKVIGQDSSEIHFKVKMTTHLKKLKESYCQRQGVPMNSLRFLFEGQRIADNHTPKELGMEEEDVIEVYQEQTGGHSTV
DNMT1 inh: blocks human DNA methyltransferase DNMT1; DNMT1 molecular beacon, Hinp1I cleavage, fluorescence; inhibition (reported as % activation of signal), % at 10 µM; 0.83% of 360,000 active; AID 588458; in the data active means inhibition above about 50%
GRK2 inh confirm: human GRK2 inhibition confirmation, cherry pick 1. shares compounds with GRK2 inh. bead-bound GRK2, FAM-aptamer displacement, flow cytometry. aptamer displacement, % at 10 µM. 4% of 2,000 active. AID 504451;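 active means aptamer displacement above 40%, near three times the noise of non-fluorescent compounds, on plates passing quality checks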;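 further: negative values mostly reflect intrinsic compound fluorescence rather than true enhancement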
FAM quench CP1: aptamer fluorescence quenching in GRK2 counter-screen. fluorescence response (% of DMSO), % at 10 µM. AID 504580. 2,000 tested, under 10 active. Carboxyfluorescein RNA aptamer on beads, flow cytometry quenching; hits give low values. shares compounds with GRK2 inh;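 active means compounds that quench the bead-bound fluorescent RNA probe, cutting fluorescence to under half of the solvent control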;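 further: counterscreen run without GRK2 so only probe quenching by compound is measured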
GRK2 CP2: human GRK2 inhibition confirmation, cherry pick 2; inhibition of aptamer binding, % at 10 µM; bead-bound GRK2, FAM-aptamer displacement, flow cytometry; AID 504782; 360 tested, under 10 active; shares compounds with GRK2 inh;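 active means inhibition of aptamer binding above 40%, about triple the noise seen with nonglowing compounds, on plates passing quality control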;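 further: negative values mostly come from compounds that fluoresce themselves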
FAM quench CP2: aptamer fluorescence quenching in GRK2 counter-screen. 360 tested, under 10 active. fluorescence response vs DMSO, % at 10 µM. shares compounds with GRK2 inh. AID 588494. carboxyfluorescein RNA aptamer beads, flow cytometry quenching; hits give low values;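 active means response vs DMSO under 50%, meaning signal dropped by over half, treated as fluorescence quencher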;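 further: labelled aptamer on streptavidin beads without GRK2 as a quench counter-screen; 100% = bead fluorescence of DMSO wells and lower means quenching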
* marks the source's active call; other numbers are inactive results; x = not tested or not shown.

SMILES	GRK2 inh	LMPTP inh	STEP block	Scp-1 inhibitor	SUMO1-SIM PPI	DNMT1 inh	GRK2 inh confirm	FAM quench CP1	others
Cc1ccc(NC(=O)CCS(=O)(=O)c2ccc(Br)cc2)nc1	0	-1	1	2	0	-3	1	96
Cc1ccc(NC(=S)N2CCC(c3nc4ccccc4s3)CC2)cc1	64*	2	3	4	1	-13	-6	105
O=C(CSc1cn(CCNC(=O)c2cccs2)c2ccccc12)NC1CCCC1	0	1	-1	2	3	-4	x	x	GRK2 CP2=0;FAM quench CP2=106
CC(=O)N1CCN(c2ccc(NC(=O)c3cccc(C)c3)cc2)CC1	4	-3	-6	-4	4	7	x	x
O=C(NCc1ccccc1)C1CCN(S(=O)(=O)c2cc([N+](=O)[O-])ccc2Cl)CC1	3	-1	-1	1	-24	-3	x	x
O=c1[nH]cc(S(=O)(=O)N2CCN(c3ccc(F)cc3)CC2)c(=O)[nH]1	x	-2	0	x	7	7	x	x
C[C@H](O)[C@@H]1C(=O)N2CCc3ccc(-c4ccccc4)cc3[C@@H]2C[C@@H]1N(C)C(=S)Nc1ccc(F)cc1	x	0	-2	x	-1	-1	x	x
O=C1NC[C@H](Cc2ccccc2)N(C[C@@H]2CCCN2C[C@H](Cc2ccccc2)N2C[C@H](Cc3ccccc3)N(CCc3ccccc3)C(=O)C2=O)C1=O	x	4	1	x	8	-2	x	x
CC(=O)Nc1ccc(S(=O)(=O)NNC(=O)c2ccc3c(c2)OCO3)cc1	0	0	-2	0	-5	0	x	x
CC(=O)NCCN1C(=O)S/C(=C\c2cccs2)C1=O	79*	0	2	-5	-20	0	-2	101
COc1ccc(NC(=O)C2=CC(c3ccc(C)cc3)=NS(=O)(=O)N2C)cc1	54*	0	1	-14	-22	-5	1	98
Cc1cccc(C)c1NC(=O)CN(C)CC(=O)c1c(N)n(Cc2ccccc2)c(=O)n(C)c1=O	0	-1	2	-3	-4	1	-2	102
O=C(CCCN1C(=O)/C(=C/c2ccccc2OC(F)F)SC1=S)Nc1cccnc1	0	3	1	-12	-35	-4	x	x
CC(C)(C)NC(=O)C(c1ccncc1)n1c(-c2ccc(C(F)(F)F)cc2)nc2ccccc21 (centres undefined)	x	0	x	x	17	x	x	x
c1coc(CNc2c3c(nc4ccccc24)CCC3)c1	0	29	-3	5	2	28	x	x	GRK2 CP2=2;FAM quench CP2=101
CC(C)CCn1c(COc2ccccc2)n[nH]c1=S	53*	-1	-2	6	2	0	-8	106
CNC(=O)c1c(NC(=O)CCS(=O)(=O)c2ccc(C)cc2)sc2c1CCN(C(=O)OC)C2	0	-2	-1	-1	3	0	x	x	GRK2 CP2=12;FAM quench CP2=98
CC(=O)CSc1nc2cc3c(cc2cc1C#N)OCCO3	60*	2	1	-3	-23	-9	x	x	GRK2 CP2=4;FAM quench CP2=100
CCOC(=O)CC(=O)CSc1ccc2nnc(-c3ccc(C)cc3)n2n1	100*	-1	-8	0	-8	-1	-2	98
CCN(CC)CCOC(=O)c1ccc(N/C=C(/C#N)c2nc(-c3cc4ccccc4oc3=O)cs2)cc1	100*	30	52*	-5	-63	50*	97*	38*
Cc1c(C)c2ccc(OC(C)C(=O)NCCCN3CCOCC3)c(C)c2oc1=O (centres undefined)	0	-1	-3	-5	-7	-1	0	101
COc1ccc(S(=O)(=O)Nc2ccc3c(c2)n(C)c(=O)n3C)cc1	19	1	-4	-1	2	1	1	67
C/C=C(\C)C(=O)NCCN1C2=NC[C@@H](C)N2C[C@@H]1Cc1ccc(OC)cc1	0	-1	-4	0	-2	3	x	x
Cc1cccc(NC(=O)CCS(=O)(=O)c2ccc(Cl)cc2)c1	3	0	-1	-10	1	-3	x	x	GRK2 CP2=0;FAM quench CP2=100
O=C(CSc1ncn(-c2ccccc2)n1)Nc1nc2ccccc2s1	0	0	-4	3	1	-4	x	x
SMILES	GRK2 inh	LMPTP inh	STEP block	Scp-1 inhibitor	SUMO1-SIM PPI	DNMT1 inh	GRK2 inh confirm	FAM quench CP1	others
Cc1cccc(C)c1N1C(=O)[C@@H]2C(c3ccccc3Cl)=NO[C@@H]2C1=O	0	1	1	-6	5	-1	x	x	GRK2 CP2=3;FAM quench CP2=100
COC(=O)c1cccc2c1NC(=O)C2=O	71*	-2	1	-1	0	-19	1	103
CC1CC(C)CN(S(=O)(=O)c2ccc(C(=O)N3CCN(c4ccccc4)CC3)cc2)C1 (centres undefined)	2	2	0	4	5	-2	4	95
COc1ccc(C2=NO[C@@H]3C(=O)N(c4c(C)cccc4C)C(=O)[C@H]23)cc1OC	1	1	6	-9	-6	-10	x	x	GRK2 CP2=9;FAM quench CP2=100
COc1ccc(CCNC(=S)Nc2ccc(OC)cc2)cc1	52*	-1	3	3	0	-5	-8	96
COc1ccccc1C1c2[nH]c3ccccc3c2C[C@H]2C(=O)N(C3CCN(Cc4ccccc4)CC3)CC(=O)N12 (some centres undefined)	0	1	-6	-4	2	-19	-29	97
O=C(CN1CCN(C(=O)C2CCN(C(=O)/C=C/c3ccccc3)CC2)CC1)Nc1ccc(F)cc1	x	0	4	-2	-2	3	x	x
COc1ccccc1-c1cn(CC[C@H]2CC[C@@H](NS(=O)(=O)c3ccccc3C)[C@@H](CO)O2)nn1	x	-2	x	x	-7	x	x	x
Cc1ccc(NC(=O)CSc2nnc(C)c(=O)n2N)cc1	4	-2	-5	-9	0	1	x	x
CC(C)C[C@@H](CN)NC(=O)c1nc[nH]c1C(=O)N[C@@H](C)C(=O)CNC[C@H](C)NC(=O)c1nc[nH]c1C(=O)N[C@@H](C)C(=O)O	x	-3	0	-5	6	11	x	x
CC(=O)Nc1cncc(-c2cccc(S(C)(=O)=O)c2)n1	x	-1	-1	x	-2	3	x	x
